Data from ChEMBL document CHEMBL3352277, “Click approach to the discovery of 1,2,3-triazolylsalicylamides as potent Aurora kinase inhibitors” (Bioorg Med Chem, 2014).
The source made the active and inactive calls. The rule behind the calls is not given here.

Key:
[1] = target: Serine/threonine-protein kinase pim-1 (Homo sapiens) (UniProt P11309); test: Inhibition of […] (unknown origin) at 10 uM
In short: (§1)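 Single 10 µM concentration against a 40-kinase panel on the radiometric HotSpot platform. Kinase and substrate were added before ³³P-ATP started the reaction, which ran 2 h at room temperature.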

[2] = target: Glycogen synthase kinase-3 beta (Homo sapiens) (UniProt P49841); test: Inhibition of GSK3beta (unknown origin) at 10 uM; in short: as §1
[3] = target: T1, Aurora kinase A (Homo sapiens) (UniProt O14965); test: Inhibition of Aurora A (unknown origin) at 10 uM
T1 sequence (whole entry): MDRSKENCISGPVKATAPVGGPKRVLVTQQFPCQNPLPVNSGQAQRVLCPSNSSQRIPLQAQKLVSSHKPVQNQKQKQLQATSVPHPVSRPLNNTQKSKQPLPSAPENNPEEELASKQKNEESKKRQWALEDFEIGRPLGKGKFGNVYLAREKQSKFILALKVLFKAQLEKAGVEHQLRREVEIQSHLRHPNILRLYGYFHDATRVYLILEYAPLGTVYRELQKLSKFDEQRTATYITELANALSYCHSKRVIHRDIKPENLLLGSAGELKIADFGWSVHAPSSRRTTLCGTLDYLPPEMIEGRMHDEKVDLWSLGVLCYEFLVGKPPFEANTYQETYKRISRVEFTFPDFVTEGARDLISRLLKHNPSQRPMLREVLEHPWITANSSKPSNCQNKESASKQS

[4] = tested on: Epidermal growth factor receptor (Homo sapiens), P00533 [L858R]; test: Inhibition of EGFR L858R mutant (unknown origin) at 10 uM; assay type: protein assay; in short: as §1
Aurora kinase B [5] = target: T2, Aurora kinase B (Homo sapiens, UniProt Q96GD4); test: Inhibition of Aurora B (unknown origin) using [33P]-ATP and 10 uM ATP after 2 hrs
Aurora kinase B [6] = target: T2, Aurora kinase B; test: Inhibition of Aurora B (unknown origin) at 10 uM using [33P]-ATP and 10 uM ATP after 2 hrs
Aurora kinase A = target: T3, Aurora kinase A (Homo sapiens, UniProt O14965); test: Inhibition of Aurora A (unknown origin) using [33P]-ATP and 10 uM ATP after 2 hrs
T3 sequence (O14965 whole entry): T1 sequence (whole entry)

[7] = target: T1, Aurora kinase A (Homo sapiens); test: Inhibition of Aurora A (unknown origin) at 10 uM using [33P]-ATP and 10 uM ATP after 2 hrs

T2 sequence (Q96GD4 whole entry): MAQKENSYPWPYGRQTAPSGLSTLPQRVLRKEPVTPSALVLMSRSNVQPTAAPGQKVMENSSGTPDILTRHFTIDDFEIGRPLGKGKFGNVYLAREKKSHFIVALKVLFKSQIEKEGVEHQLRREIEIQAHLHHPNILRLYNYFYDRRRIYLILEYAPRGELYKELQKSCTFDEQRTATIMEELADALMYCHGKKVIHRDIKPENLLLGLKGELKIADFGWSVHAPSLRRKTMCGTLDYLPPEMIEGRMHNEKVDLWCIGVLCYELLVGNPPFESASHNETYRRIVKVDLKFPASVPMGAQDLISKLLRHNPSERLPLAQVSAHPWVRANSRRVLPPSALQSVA
Chain of Serine/threonine-protein kinase pim-1 (Homo sapiens) (P11309 whole entry, looked up): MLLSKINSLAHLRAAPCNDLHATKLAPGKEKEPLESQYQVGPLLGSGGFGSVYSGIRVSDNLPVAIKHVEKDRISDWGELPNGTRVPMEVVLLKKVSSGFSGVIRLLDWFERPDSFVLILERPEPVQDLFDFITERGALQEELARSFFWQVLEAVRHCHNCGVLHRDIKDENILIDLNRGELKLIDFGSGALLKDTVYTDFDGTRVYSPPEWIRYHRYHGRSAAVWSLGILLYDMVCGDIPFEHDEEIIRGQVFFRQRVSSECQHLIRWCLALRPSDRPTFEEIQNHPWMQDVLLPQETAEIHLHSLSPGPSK
Chain of Glycogen synthase kinase-3 beta (Homo sapiens) (P49841 whole entry, looked up): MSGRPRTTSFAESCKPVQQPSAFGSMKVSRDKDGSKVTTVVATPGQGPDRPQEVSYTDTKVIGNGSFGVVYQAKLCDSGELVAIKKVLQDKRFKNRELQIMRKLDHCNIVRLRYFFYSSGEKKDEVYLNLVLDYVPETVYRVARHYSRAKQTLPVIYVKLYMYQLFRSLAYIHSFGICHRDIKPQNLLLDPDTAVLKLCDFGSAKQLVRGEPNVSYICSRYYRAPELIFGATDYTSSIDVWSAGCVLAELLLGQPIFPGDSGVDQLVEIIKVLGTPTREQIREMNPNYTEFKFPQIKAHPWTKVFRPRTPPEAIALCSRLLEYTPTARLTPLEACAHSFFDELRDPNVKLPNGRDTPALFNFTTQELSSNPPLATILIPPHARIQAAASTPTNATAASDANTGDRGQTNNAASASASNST
Chain of Epidermal growth factor receptor (Homo sapiens), P00533 [L858R] (P00533 whole entry L858R): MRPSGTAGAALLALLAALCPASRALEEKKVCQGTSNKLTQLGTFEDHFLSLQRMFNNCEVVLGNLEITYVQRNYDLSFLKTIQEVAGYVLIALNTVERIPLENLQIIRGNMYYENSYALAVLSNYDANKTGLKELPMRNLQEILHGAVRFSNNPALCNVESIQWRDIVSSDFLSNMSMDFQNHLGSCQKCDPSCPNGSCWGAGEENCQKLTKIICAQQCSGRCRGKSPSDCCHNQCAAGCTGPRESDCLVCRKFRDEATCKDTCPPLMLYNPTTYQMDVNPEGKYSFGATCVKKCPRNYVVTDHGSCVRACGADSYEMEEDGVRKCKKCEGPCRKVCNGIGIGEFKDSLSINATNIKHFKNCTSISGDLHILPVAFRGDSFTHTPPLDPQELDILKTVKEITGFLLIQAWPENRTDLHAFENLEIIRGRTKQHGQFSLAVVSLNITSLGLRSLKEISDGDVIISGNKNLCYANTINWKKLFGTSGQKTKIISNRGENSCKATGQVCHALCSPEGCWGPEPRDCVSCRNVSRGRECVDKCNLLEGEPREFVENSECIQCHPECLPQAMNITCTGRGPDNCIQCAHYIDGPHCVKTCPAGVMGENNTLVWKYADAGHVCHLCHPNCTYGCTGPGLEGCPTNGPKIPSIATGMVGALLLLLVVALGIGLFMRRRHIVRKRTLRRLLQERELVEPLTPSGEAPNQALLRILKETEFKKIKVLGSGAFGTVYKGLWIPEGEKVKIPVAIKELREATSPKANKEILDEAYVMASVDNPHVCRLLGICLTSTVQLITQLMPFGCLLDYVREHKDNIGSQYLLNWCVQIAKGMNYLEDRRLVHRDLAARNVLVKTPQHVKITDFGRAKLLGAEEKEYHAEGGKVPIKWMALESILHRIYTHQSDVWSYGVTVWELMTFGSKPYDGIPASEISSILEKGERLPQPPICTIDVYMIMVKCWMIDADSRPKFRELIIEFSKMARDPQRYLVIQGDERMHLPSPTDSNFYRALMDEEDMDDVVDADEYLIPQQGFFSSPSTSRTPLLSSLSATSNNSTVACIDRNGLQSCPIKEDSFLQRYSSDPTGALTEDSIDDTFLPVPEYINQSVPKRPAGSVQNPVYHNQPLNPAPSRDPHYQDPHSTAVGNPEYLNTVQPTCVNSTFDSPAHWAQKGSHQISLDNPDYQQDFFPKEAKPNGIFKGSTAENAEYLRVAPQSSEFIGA

SMILES | inhibition [1] | inhibition [2] | inhibition [3] | inhibition [4] | IC50 (Aurora kinase B [5]) | inhibition (Aurora kinase B [6]) | IC50 (Aurora kinase A) | inhibition [7]
COc1cc(OC)cc(-c2cn(-c3ccc(O)c(C(=O)Nc4cccc(C(F)(F)F)c4)c3)nn2)c1 | Active | Active | 74.5% | Active |  |  |  | 
COC(=O)c1cccc(NC(=O)c2cc(-n3cc(-c4cc(OC)cc(OC)c4)nn3)ccc2O)c1 |  |  |  |  | 3580 nM | 71.3% | 370 nM | 90.2%
COC(=O)c1cccc(-c2cn(-c3ccc(O)c(C(=O)Nc4cccc(C(F)(F)F)c4)c3)nn2)c1 |  |  |  |  | 63200 nM | 57.3% | 1820 nM | 90.5%
COc1cccc(NC(=O)c2cc(-n3cc(-c4cc(OC)cc(OC)c4)nn3)ccc2O)c1 |  |  |  |  |  | 50.3% |  | 83.3%
